Experimental data from ChEMBL document CHEMBL4346656, “Synthesis of urea analogues bearing N-alkyl-N'-(thiophen-2-yl) scaffold and evaluation of their innate immune response to toll-like receptors” (Eur J Med Chem, 2019).
Calls of active or inactive are those of the source. The rule behind the calls is not given here.

Legend:
Type in all cases: cell-based
Toll-like receptor 2 [1] = target: T1, Toll-like receptor 2 (Homo sapiens, UniProt O60603); assay: Agonist activity at human TLR2 expressed in HEK-Blue cells assessed as activation of SEAP incubated for 24 hrs by quanti-blue SEAP assay
How it was run: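 TLR2 agonism in HEK-Blue hTLR2 cells, 4 × 10⁴/well, pre-cultured 24 h in DMEM/10% FBS at 37 °C, then treated 24 h with compound in fresh DMEM (tested up to 200 μM). Supernatant SEAP was read with QUANTI-Blue at 37 °C for 0.5–1 h, A620. EC50 came from at least three independent repeats.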

Toll-like receptor 2 [2] = target: T1, Toll-like receptor 2; assay: Agonist activity at human TLR2 expressed in HEK-Blue cells assessed as increase in TLR2 expression at 0.1 uM incubated for 24 hrs by Western blot analysis relative to control
How it was run: (§1)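 Western blot: HEK-Blue hTLR2 cells, 1.5 × 10⁶/well, were grown 24 h, then treated in serum-free DMEM with compound (0–50 μM) for 24 h. Cells were lysed in RIPA/PMSF, equal lysate loaded, SDS-PAGE, nitrocellulose. Membranes were blocked with 5% milk, probed overnight at 4 °C with rabbit anti-TLR2 (1:2000), then HRP secondary, with GAPDH as loading control. Three independent experiments.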

[3] = target: Toll-like receptor 3 (Homo sapiens) (UniProt O15455); assay: Agonist activity at human TLR3 expressed in HEK-Blue cells assessed as activation of SEAP up to 100 uM incubated for 24 hrs by quanti-blue SEAP assay
How it was run: (§2)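 HEK-Blue hTLR3 or hTLR4 cells were seeded at 4 × 10⁴/well and pre-grown 24 h, then incubated 24 h with compound at 0–100 μM. […] SEAP in the supernatant was read by QUANTI-Blue at OD620.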

[4] = target: Toll-like receptor 4 (Homo sapiens) (UniProt O00206); assay: Agonist activity at human TLR4 expressed in HEK-Blue cells assessed as activation of SEAP up to 100 uM incubated for 24 hrs by quanti-blue SEAP assay; how it was run: as §2
[5] = target: T2, Toll-like receptor 1/2 (Homo sapiens) (UniProt O60603+Q15399); assay: Agonist activity at human TLR1/2 expressed in HEK-Blue cells assessed as activation of SEAP at 0.5 uM incubated for 24 hrs by quanti-blue SEAP assay in presence of Anti-hTLR2-IgA
How it was run: (§3)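 HEK-Blue hTLR2 cells (endogenous TLR1 and TLR6) were seeded at 4 × 10⁴/well in DMEM with 10% FBS and grown 24 h at 37 °C. The medium was then replaced with DMEM holding 0.5 μM compound plus anti-hTLR1-IgG, anti-hTLR2-IgA or anti-hTLR6 antibody (0–10 μg/mL) for 24 h. Supernatant was mixed 1:1 with QUANTI-Blue for 0.5–1 h at 37 °C and A620 read.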

Toll-like receptor 2 [6] = target: T1, Toll-like receptor 2; assay: Agonist activity at human TLR2 expressed in HEK-Blue cells assessed as NF-kappaB activation at 10 uM incubated for 24 hrs in presence of NF-kappaB inhibitor, triptolide by quanti-blue SEAP assay
How it was run: (§4)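 HEK-Blue hTLR2 cells (human TLR2 plus NF-κB-driven SEAP reporter in HEK293) were seeded at 4 × 10⁴/well and pre-grown 24 h at 37 °C. They were then exposed 24 h to compound in DMEM, with or without triptolide. SEAP in the supernatant was read with QUANTI-Blue (1:1, 37 °C, 0.5–1 h) at A620. Mean ± SD of three independent experiments.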

Toll-like receptor 2 [7] = target: T1, Toll-like receptor 2; assay: Agonist activity at human TLR2 in PMA differentiated THP-1 cells assessed as TNF-alpha production incubated for 4 hrs by ELISA
How it was run: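 THP-1 cells (2.5 × 10⁵/mL) were differentiated with 100 nM PMA in RPMI/10% FBS for 24 h at 37 °C, 5% CO₂. They were washed, rested 24 h in fresh medium, then treated 4 h with compound in serum-free RPMI. Supernatant TNF-α was measured by sandwich ELISA against recombinant standards, duplicate samples. Mean ± SD, three independent experiments.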

Toll-like receptor 2 [8] = target: T1, Toll-like receptor 2; assay: Agonist activity at human TLR2 expressed in HEK-Blue cells assessed as increase in TLR2 expression at 10 uM incubated for 24 hrs by Western blot analysis relative to control; how it was run: as §1
[9] = Cytotoxicity against human HEK-Blue cells transfected with hTLR2 assessed as cell viability upto 100 uM incubated for 24 hrs by CCK8 assay
How it was run: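 HEK-Blue hTLR2 cells, 4 × 10⁴/well, were pre-cultured 24 h in DMEM/10% FBS at 37 °C, then exposed to compound for 24 h at 37 °C. Half the medium was removed, CCK-8 added, and incubation run 1–4 h at 37 °C before reading A450. Mean ± SD of three independent experiments.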

Toll-like receptor 2 [10] = target: T1, Toll-like receptor 2; assay: Agonist activity at human TLR2 expressed in HEK-Blue cells assessed as NF-kappaB activation at 10 uM incubated for 24 hrs by quanti-blue SEAP assay; how it was run: as §4
[11] = target: T2, Toll-like receptor 1/2 (Homo sapiens); assay: Agonist activity at human TLR1/2 expressed in HEK-Blue cells assessed as activation of SEAP at 0.5 uM incubated for 24 hrs by quanti-blue SEAP assay in presence of Anti-hTLR1-IgG; how it was run: as §3
TLR2/TLR6 (Homo sapiens) = TLR2/TLR6 (Homo sapiens) (UniProt O60603+Q9Y2C9); assay: Agonist activity at human TLR2/6 expressed in HEK-Blue cells assessed as activation of SEAP at 0.5 uM incubated for 24 hrs by quanti-blue SEAP assay in presence of Anti-hTLR6-IgG; how it was run: as §3
[12] = target: Toll-like receptor 4 (Homo sapiens) (UniProt O00206); assay: Agonist activity at human TLR4 expressed in HEK-Blue cells assessed as activation of SEAP at 10 ug/ml incubated for 24 hrs by quanti-blue SEAP assay

T1 sequence (O60603 whole entry): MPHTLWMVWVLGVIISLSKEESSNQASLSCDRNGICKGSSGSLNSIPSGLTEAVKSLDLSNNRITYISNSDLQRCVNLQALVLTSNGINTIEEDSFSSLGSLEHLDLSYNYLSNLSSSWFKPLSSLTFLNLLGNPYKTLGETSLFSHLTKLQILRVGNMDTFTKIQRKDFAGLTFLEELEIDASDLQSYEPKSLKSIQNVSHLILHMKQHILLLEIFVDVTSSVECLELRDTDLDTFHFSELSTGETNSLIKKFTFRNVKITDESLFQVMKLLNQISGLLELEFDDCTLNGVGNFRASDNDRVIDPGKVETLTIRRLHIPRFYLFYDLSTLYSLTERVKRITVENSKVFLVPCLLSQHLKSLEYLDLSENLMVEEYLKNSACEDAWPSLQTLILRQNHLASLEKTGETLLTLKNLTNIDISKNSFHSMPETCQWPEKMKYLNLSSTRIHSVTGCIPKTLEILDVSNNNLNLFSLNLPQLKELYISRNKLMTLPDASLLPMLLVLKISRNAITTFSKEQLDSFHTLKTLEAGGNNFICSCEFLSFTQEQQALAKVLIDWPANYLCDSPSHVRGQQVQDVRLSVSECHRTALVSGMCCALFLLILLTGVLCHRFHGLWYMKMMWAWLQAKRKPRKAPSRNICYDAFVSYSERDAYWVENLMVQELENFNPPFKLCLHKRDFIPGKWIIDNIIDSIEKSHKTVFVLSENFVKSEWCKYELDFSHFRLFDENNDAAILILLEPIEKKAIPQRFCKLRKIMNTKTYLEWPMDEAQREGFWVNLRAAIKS
Toll-like receptor 4 (Homo sapiens), sequence (O00206 whole entry): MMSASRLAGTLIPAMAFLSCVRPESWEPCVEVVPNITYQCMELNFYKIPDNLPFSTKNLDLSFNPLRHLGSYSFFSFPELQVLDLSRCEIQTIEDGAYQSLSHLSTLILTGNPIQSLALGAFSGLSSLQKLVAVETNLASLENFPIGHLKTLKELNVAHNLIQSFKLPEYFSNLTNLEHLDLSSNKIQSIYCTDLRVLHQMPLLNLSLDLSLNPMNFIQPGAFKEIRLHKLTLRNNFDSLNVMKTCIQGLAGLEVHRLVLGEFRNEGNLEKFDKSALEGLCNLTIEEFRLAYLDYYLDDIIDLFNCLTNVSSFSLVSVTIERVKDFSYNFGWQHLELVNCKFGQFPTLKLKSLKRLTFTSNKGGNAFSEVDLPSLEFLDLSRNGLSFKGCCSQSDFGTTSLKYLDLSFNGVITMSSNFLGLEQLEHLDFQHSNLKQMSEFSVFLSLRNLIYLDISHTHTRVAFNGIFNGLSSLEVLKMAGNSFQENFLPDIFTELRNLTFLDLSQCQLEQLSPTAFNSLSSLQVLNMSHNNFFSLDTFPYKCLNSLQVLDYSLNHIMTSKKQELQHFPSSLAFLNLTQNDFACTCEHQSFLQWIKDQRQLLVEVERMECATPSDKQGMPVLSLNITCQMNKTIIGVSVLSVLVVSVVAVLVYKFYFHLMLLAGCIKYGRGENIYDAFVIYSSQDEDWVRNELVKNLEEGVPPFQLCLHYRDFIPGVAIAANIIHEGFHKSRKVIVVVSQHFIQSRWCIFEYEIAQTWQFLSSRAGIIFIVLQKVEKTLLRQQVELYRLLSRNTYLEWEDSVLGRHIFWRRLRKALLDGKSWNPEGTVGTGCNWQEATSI
Toll-like receptor 3 (Homo sapiens), sequence (O15455 whole entry): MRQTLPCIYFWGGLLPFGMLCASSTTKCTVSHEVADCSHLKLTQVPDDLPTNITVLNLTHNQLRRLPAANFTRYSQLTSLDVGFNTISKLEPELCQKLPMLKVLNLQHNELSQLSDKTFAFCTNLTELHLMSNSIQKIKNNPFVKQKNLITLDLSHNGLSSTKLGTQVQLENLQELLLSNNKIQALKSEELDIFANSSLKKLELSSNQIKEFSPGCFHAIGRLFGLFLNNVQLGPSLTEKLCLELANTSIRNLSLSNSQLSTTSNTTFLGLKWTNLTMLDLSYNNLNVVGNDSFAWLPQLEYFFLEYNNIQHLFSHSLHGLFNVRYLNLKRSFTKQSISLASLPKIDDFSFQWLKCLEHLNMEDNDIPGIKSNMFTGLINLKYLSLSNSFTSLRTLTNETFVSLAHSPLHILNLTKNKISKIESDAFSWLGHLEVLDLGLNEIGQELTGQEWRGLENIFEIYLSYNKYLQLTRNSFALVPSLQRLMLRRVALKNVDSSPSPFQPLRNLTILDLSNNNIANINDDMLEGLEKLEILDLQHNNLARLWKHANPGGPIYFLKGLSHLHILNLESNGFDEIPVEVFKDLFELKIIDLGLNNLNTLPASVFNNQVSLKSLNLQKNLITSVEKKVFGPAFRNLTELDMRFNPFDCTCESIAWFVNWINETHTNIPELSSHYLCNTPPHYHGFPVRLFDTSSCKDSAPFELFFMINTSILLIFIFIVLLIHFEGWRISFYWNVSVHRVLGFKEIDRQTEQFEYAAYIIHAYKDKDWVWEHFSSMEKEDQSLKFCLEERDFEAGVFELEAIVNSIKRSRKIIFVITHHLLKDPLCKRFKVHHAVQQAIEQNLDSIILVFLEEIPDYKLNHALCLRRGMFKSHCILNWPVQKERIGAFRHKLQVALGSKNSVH

SMILES	EC50 (Toll-like receptor 2 [1])	EC50 (Toll-like receptor 2 [1]; read-out: EC50) [µM]	other results
CCOC(=O)c1c(NC(=S)N2CCN(c3ccccc3)CC2)sc2c1CCC2	Not Active		
CC(C)OC(=O)c1c(NC(=S)N2CCN(C)CC2)sc2c1CCC2		16.4	
CCOC(=O)c1c(NC(=O)N2CCN(CCO)CC2)sc2c1CCC2	Not Active		
CC(C)OC(=O)c1c(NC(=O)N2CCN(c3ccccc3)CC2)sc2c1CCC2	Not Active		
COC(=O)c1c(NC(=O)N2CCN(C)CC2)sc2c1CCC(C)C2 (stereo unspecified)		11.8	
CCOC(=O)c1c(NC(=S)N2CCN(C)CC2)sc2c1CCCC2		6.43	
CCOC(=O)c1c(NC(=O)N2CCCCC2)sc2c1CCC2	Not Active		
COC(=O)c1c(NC(=O)N2CCN(C)CC2)sc2c1CCC2		0.45	
CCN1CCN(C(=O)Nc2sc3c(c2C(=O)OC(C)C)CCC3)CC1	Not Active		
CN1CCN(C(=O)Nc2sc3c(c2C(=O)O)CCC3)CC1	Not Active		
CCOC(=O)c1c(NC(=O)N2CCN(C(C)=O)CC2)sc2c1CCC2	Not Active		
COC(=O)c1c(NC(=O)N2CCN(C)CC2)sc2c1CCCC2		0.16	fold change (FC) (Toll-like receptor 2 [2]): > 5; Activity [3]: inactive; Activity [4]: inactive; Activity [5]: inactive; Activity (Toll-like receptor 2 [6]): inactive; Activity (Toll-like receptor 2 [7]): Dose-dependent effect; fold change (FC) (Toll-like receptor 2 [8]): 8; Activity [9]: Non-Toxic; Activity (Toll-like receptor 2 [10]): Active; Activity [11]: inactive; Activity (TLR2/TLR6 (Homo sapiens)): Active; Activity [12]: inactive

Now from value to compound, other results behind:

EC50 (Toll-like receptor 2 [1])	EC50 (Toll-like receptor 2 [1]; read-out: EC50) [µM]	SMILES	other results
Not Active		CC(C)OC(=O)c1c(NC(=S)N2CCN(C)CC2)sc2c1CCCCC2	
Not Active		CCOC(=O)c1c(NC(=O)N2CCOCC2)sc2c1CCC2	
	3.46	CCOC(=O)c1c(NC(=S)N2CCN(C)CC2)sc2c1CCC2	
Not Active		CC(C)OC(=O)c1c(NC(=S)N2CCN(c3ccccc3)CC2)sc2c1CCC2	
	45.2	CC(C)OC(=O)c1c(NC(=S)N2CCN(C)CC2)sc2c1CCCC2	
	0.56	CCOC(=O)c1c(NC(=O)N2CCN(C)CC2)sc2c1CCC2	
	1.33	COC(=O)c1c(NC(=O)N2CCN(C)CC2)sc2c1CCCCC2	
	8.55	CCOC(=O)c1c(NC(=O)N2CCN(CC)CC2)sc2c1CCC2	
Not Active		CC(=O)N1CCN(C(=S)Nc2sc3c(c2C(=O)OC(C)C)CCC3)CC1	
Not Active		CCOC(=O)c1c(NC(=S)N2CCN(C(C)=O)CC2)sc2c1CCC2	
	4.59	CC(C)OC(=O)c1c(NC(=O)N2CCN(C)CC2)sc2c1CCC2	
Not Active		CCCCCC1CCc2c(sc(NC(=O)N3CCN(C)CC3)c2C(=O)OC)C1 (stereo unspecified)	
Not Active		CCCOC(=O)c1c(NC(=S)N2CCN(C)CC2)sc2c1CCCC2	
	0.35	CCOC(=O)c1c(NC(=O)N2CCN(C)CC2)sc2c1CCCC2	
	6.63	CCCOC(=O)c1c(NC(=O)N2CCN(C)CC2)sc2c1CCCC2	
	14.2	CCCOC(=O)c1c(NC(=O)N2CCN(C)CC2)sc2c1CCC2	
Not Active		CC(C)OC(=O)c1c(NC(=S)N2CCNCC2)sc2c1CCC2	
